Data from ChEMBL document CHEMBL1131529, “Novel tetranuclear orthometalated complexes of Pd(II) and Pt(II) derived from p-isopropylbenzaldehyde thiosemicarbazone with cytotoxic activity in cis-DDP resistant tumor cell lines. Interaction of these complexes with DNA” (J Med Chem, 1998).
“And” between values parts separate entries of the source, which are not always exact repeats. Identical values can stand only once.

Assays:
PAM-RAS (Mus musculus) = experiment: Inhibitory activity against PAM-RAS cell line
PAM = experiment: Inhibitory activity against PAM cell line; assay type: functional, cell-based, Mus musculus
Method in brief: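 Murine keratinocytes, normal Pam and H-ras-transformed Pam-Ras, were grown in DMEM with 10% FCS and 2 mM glutamine. They were seeded at 10^4 cells/well, preincubated 3–4 h, then given compounds at 0–100 µM final for 24 h. MTT was added to 1 mg/mL for 5 h at 37 °C and absorbance read at 520 nm. IC50 came from % survival vs concentration plots, in quadruplicate.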

GLIOMA#112 = experiment: Inhibitory activity against GLIOMA#112 cell line; assay type: functional, cell-based, Homo sapiens
Method in brief: (§1)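 Cells were seeded at 10^4/well and treated 24 h with compounds at 0–100 µM final (solvent ≤10%). Survival was measured by MTT reduction (1 mg/mL, 5 h) read at 520 nm. IC50 came from survival–concentration curves, in quadruplicate.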

Jurkat = experiment: Inhibitory activity against JURKAT cell line; assay type: functional, cell-based, Homo sapiens
Method in brief: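 Compounds were added at 0–100 µM final (ethanol or DMSO vehicle, ≤10%) for 24 h. MTT was added to 1 mg/mL for 5 h at 37 °C and absorbance read at 520 nm. IC50 came from % survival vs concentration curves, in quadruplicate.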

GLIOMA#108 = experiment: Inhibitory activity against GLIOMA#108 cell line; assay type: functional, cell-based, Homo sapiens
Method in brief: as §1

HeLa = experiment: Inhibitory activity against HeLa cell line; assay type: functional, cell-based, Homo sapiens
Method in brief: (§2)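 HeLa cervical carcinoma cells were grown in DMEM with 10% FCS, and NIH 3T3 cells in DMEM with 10% newborn calf serum. Both were seeded at 10^4 cells/well and exposed 24 h to compounds at 0–100 µM final (ethanol or DMSO ≤10%). MTT was added to 1 mg/mL for 5 h at 37 °C and A520 read. IC50 came from survival curves, in quadruplicate.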

NIH3T3 = experiment: Inhibitory activity against 3T3 cell line; assay type: functional, cell-based, Mus musculus
Method in brief: as §2

Row | Compound | IC50 (PAM-RAS (Mus musculus); Mus musculus, PAM-RAS) [µM] | IC50 (PAM; Mus musculus, PAM) [µM] | IC50 (GLIOMA#112; glioma#112) | IC50 (PAM-RAS (Mus musculus); pam-ras) | IC50 (Jurkat) | IC50 (GLIOMA#108; glioma#108) | IC50 (HeLa) [µM] | IC50 (PAM; pam) [µM] | IC50 (NIH3T3) [µM] | IC50 (GLIOMA#112; Homo sapiens, GLIOMA#112) [µM] | IC50 (GLIOMA#108; Homo sapiens, GLIOMA#108) [µM]
1 | COc1cccc2c1C(=O)c1c(O)c3c(c(O)c1C2=O)C[C@@](O)(C(=O)CO)C[C@@H]3O[C@H]1C[C@H](N)[C@H](O)[C@H](C)O1 [DOXORUBICIN] | 156 | 150 |  |  |  |  |  |  |  |  | 
2 | Tetrameric orthopalladated p-isopropylbenzaldehyde thiosemicarbazone |  |  | 50 µM and 35 µM | 37 µM and 5 µM | 6 µM and 7 µM | 40 µM and 62 µM |  |  |  |  | 
3 | CISPLATIN |  |  | 120 µM | 165 µM | 22 µM | 86 µM | 7 | 164 | 35 |  | 
4 | Tetrameric orthoplatinated p-isopropylbenzaldehyde thiosemicarbazone |  |  | 27 µM | 9 µM | 7 µM | 54 µM | 20 | 30 | 21 |  | 
5 | COc1cc([C@@H]2c3cc4c(cc3[C@@H](O[C@@H]3O[C@@H]5CO[C@@H](C)O[C@H]5[C@H](O)[C@H]3O)[C@H]3COC(=O)[C@H]23)OCO4)cc(OC)c1O [ETOPOSIDE] | 136 | 180 |  |  |  |  |  |  |  | 62 | 76
